ChEMBL document CHEMBL4354873, “Rationally Designed Small-Molecule Inhibitors Targeting an Unconventional Pocket on the TLR8 Protein-Protein Interface” (J Med Chem, 2020)
The source made the active and inactive calls. The rule behind the calls is not given here.

Experiments:
[1] = biological target: T1, Toll-like receptor 8 (Homo sapiens) (UniProt Q9NR97); assay: Inhibition of human TLR8 expressed in HEK-Blue cells assessed as inhibition of R848-induced NF-kappaB activation at 20 uM measured after 24 hrs by quanti-blue based SEAP reporter gene assay; format: cell-based
T1 sequence (whole entry): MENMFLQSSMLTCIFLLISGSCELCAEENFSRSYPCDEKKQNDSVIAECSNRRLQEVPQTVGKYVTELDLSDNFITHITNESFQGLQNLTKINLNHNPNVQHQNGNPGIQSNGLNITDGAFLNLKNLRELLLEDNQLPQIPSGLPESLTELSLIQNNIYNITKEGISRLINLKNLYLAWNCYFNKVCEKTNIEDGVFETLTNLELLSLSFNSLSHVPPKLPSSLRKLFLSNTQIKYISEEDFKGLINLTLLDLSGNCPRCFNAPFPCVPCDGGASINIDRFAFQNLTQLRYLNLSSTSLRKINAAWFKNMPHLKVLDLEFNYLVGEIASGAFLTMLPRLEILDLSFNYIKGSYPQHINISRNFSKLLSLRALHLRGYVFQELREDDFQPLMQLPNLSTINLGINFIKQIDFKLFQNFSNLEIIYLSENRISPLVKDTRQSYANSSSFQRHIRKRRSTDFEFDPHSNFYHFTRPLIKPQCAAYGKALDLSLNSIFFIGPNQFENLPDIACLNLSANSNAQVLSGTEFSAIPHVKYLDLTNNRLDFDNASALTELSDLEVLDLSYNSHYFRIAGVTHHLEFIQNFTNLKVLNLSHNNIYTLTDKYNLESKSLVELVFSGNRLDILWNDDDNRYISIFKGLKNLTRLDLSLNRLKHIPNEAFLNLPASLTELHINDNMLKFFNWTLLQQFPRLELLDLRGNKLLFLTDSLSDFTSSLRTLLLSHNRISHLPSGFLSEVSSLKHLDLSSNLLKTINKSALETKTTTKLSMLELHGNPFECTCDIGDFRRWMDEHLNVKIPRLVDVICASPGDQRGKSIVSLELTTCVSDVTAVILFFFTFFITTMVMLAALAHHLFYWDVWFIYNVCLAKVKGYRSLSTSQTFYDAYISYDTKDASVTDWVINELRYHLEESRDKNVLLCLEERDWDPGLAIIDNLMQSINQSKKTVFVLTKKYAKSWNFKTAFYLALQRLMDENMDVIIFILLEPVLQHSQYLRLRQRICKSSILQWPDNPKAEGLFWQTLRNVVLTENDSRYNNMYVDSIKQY
How it was run: (§1)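 HEK-Blue SEAP format: 4 × 10⁴ cells/well in DMEM with ligand plus compound, 24 h at 37 °C. Supernatant mixed with QUANTI-Blue up to 1 h, then A620 read. Ligands: Pam3CSK4 100 ng/mL (TLR1/2), Pam2CSK4 100 ng/mL (TLR2/6), poly(I:C) 5 µg/mL (TLR3), LPS 20 ng/mL (TLR4), flagellin 50 ng/mL (TLR5), R848 1 µg/mL (TLR7), R848 2 µg/mL (TLR8), ODN2006 0.5 µM (TLR9). Mean ± s.d.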

Toll-like receptor 8 [2] = biological target: T2, Toll-like receptor 8 (Homo sapiens, UniProt Q9NR97); assay: Binding affinity to human TLR8 ectodomain by isothermal titration calorimetry
T2 sequence (Q9NR97 whole entry): T1 sequence (whole entry)
How it was run: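 ITC at 298 K in 25 mM MES pH 5.5, 0.20 M NaCl, 5% DMSO. The protein was the human TLR8 ectodomain (residues 27–827). 100 µM compound was titrated into 10 µM hTLR8 as one 0.4 µL injection followed by 18 × 2 µL injections, 120 s apart. Integrated peaks were fitted for Kd.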

[3] = biological target: T1, Toll-like receptor 8 (Homo sapiens); assay: Inhibition of R848 binding to human TLR8 ectodomain at 50 uM by isothermal titration calorimetry
Toll-like receptor 8 [4] = biological target: T2, Toll-like receptor 8; assay: (§2) Inhibition of human TLR8 expressed in HEK-Blue cells assessed as inhibition of R848-induced NF-kappaB activation measured after 24 hrs by quanti-blue based SEAP reporter gene assay; format: cell-based
[5] = biological target: T1, Toll-like receptor 8 (Homo sapiens); assay: as §2; format: cell-based
TLR2/TLR6 (Homo sapiens) = TLR2/TLR6 (Homo sapiens) (UniProt O60603+Q9Y2C9); assay: Inhibition of human TLR2/6 expressed in HEK-Blue cells assessed as inhibition of Pam2CSK4-induced NF-kappaB activation at 20 uM measured after 24 hrs by quanti-blue based SEAP reporter gene assay; format: cell-based; how it was run: as §1
[6] = biological target: T1, Toll-like receptor 8 (Homo sapiens); assay: Inhibition of TLR8 in rheumatoid arthritis patient-derived PBMC assessed as reduction in spontaneous TNFalpha production measured after 24 hrs by ELISA
[7] = biological target: T1, Toll-like receptor 8 (Homo sapiens); assay: Inhibition of human TLR8 expressed in HEK-Blue cells assessed as inhibition of R848-induced IL-8 mRNA level at 1 uM measured after 8 hrs by Trizol reagent based qRT-PCR analysis; format: cell-based
How it was run: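 RT-qPCR: HEK-Blue TLR8 cells seeded at 1 × 10⁶/well and grown 24 h, then switched to serum-free medium. Treated with R848 4 µg/mL ± compound 1 µM for 8 h. Total RNA extracted with TRIzol, reverse transcribed, TNF-α and IL-8 mRNA quantified. Three independent biological replicates, mean ± s.d.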

[8] = biological target: T1, Toll-like receptor 8 (Homo sapiens); assay: Inhibition of TLR8 in human monocytes assessed as reduction in R848-induced TRAF3 expression measured after 2 hrs by Western blot analysis; format: cell-based
How it was run: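 Monocyte cell lines, 2 × 10⁶/well, differentiated with PMA 100 ng/mL for 24 h. After washes, cells in unsupplemented RPMI received R848 1 µg/mL with varying compound concentrations for 2 h. Nuclear/cytoplasmic fractions extracted and resolved on 10% SDS-PAGE. Blots probed for p65, TRAF3 and p-IRAK4 (1:1000); lamin A/C (nuclear) and β-actin (cytoplasmic) as loading controls.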

inhibition [1]: Active
Kd (Toll-like receptor 8 [2]): 0.225 µM
inhibition [3]: Active
IC50 (Toll-like receptor 8 [4]): 0.03 µM
inhibition [5]: Dose-dependent effect
inhibition (TLR2/TLR6 (Homo sapiens)): inactive
inhibition [6]: Dose-dependent effect
inhibition [7]: Active
inhibition [8]: Dose-dependent effect
Structure (SMILES): CSc1nnc(CCCO)n1-c1cc(C)c(C)c(C)c1
